# PTEN del growth: growth suppression of PTEN-null HCT116, primary screen, cell-based, CellTiter-Glo; HCT116 PTEN-null viability, 60 h; stronger effect = lower value; viability, % at 10 µM; 140,000 tested, 1.2% active; AID 827, 2007;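 active = viability at or below a set limit, 4 SD under the median of all tested compounds, cut at about 3.7% in these data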;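 note: PTEN knockout HCT116 line with beta catenin targeted HCT116 as companion control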
# PMI activator: activators of human PMI, primary screen, biochemical, fluorescence intensity, near-Km mannose 6-phosphate; Mannose-6-phosphate isomerase (Homo sapiens), P34949; purified human PMI, coupled resazurin fluorescence, 20 min; stronger effect = higher value; 1 = vehicle control, 0 substrate-free wells; activation factor at 20 µM; 190,000 tested, 0.005% active;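 active = activation factor of 2 or more at 20 µM, relative to plate controls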
# Target sequence (P34949 whole entry, looked up): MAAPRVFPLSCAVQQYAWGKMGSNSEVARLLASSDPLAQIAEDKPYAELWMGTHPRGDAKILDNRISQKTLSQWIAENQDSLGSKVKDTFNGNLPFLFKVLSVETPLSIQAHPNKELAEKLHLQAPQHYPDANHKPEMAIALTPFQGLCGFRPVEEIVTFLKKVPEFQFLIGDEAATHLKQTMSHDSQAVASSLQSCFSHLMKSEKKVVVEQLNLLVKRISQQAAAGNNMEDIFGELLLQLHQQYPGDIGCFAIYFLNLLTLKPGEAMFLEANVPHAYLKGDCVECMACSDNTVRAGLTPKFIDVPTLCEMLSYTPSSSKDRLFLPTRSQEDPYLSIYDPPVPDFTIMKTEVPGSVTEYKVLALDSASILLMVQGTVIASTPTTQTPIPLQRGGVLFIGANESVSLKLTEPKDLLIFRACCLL
# Lmaj promast: Leishmania major promastigote growth inhibition, primary screen; Leishmania major promastigotes, resazurin fluorescence viability; inhibition, % at 10 µM; 200,000 tested, 9% active; in the data active = inhibition above about 50%;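 note: promastigotes grown with compound for 44 hours at 28 °C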
# bCat KO growth: primary screen for growth suppressors in beta-catenin knockout HCT116 cells (colon tumor, human); HCT116 beta-catenin knockout viability, CellTiter-Glo, 60 h; stronger effect = lower value; viability, % at 10 µM; 140,000 tested, 1.5% active; AID 818, 2007;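 active = viability at or under a set limit, the compound median less 4 SD, cut at about 6% in these data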;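 note: 0% = Hyamine 1622 control at 20 µM and 100% = untreated cell control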
# PMI act hi M6P: human PMI activators, high substrate, primary screen, biochemical, fluorescence intensity, near-saturating mannose 6-phosphate. Mannose-6-phosphate isomerase (Homo sapiens), P34949. coupled PMI enzyme assay, resazurin fluorescence, 20 min; stronger effect = higher value; 1 = untreated enzyme, 0 = substrate-free blank. activation factor at 20 µM. 190,000 tested, 0.34% active;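 active = activation factor of 2 or more at 20 µM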
#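 Material: human phosphomannose isomerase with PGI, G6PDH, diaphorase coupling enzymes. Quantity: 15 ng/mL PMI. Medium: HEPES pH 7.4 buffer with MgCl2 and Tween-20. Reagent: Near-saturating mannose-6-phosphate, 1.0 mM. Compound: 20 µM single dose. Times: enzyme reaction with compound 20 min at room temperature. Detection: resorufin fluorescence at Ex 544/Em 590 nm.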
# * = called active by the depositor; nt = not tested or not shown. A selection: hits, their analogues and other compounds. The true share with any hit is near 9.6%.
SMILES,PTEN del growth,PMI activator,Lmaj promast,bCat KO growth,PMI act hi M6P
CC1CC(C)CN(S(=O)(=O)c2ccccc2[N+](=O)[O-])C1 (stereo not drawn),78.4,0.8,4.7,66.4,0.9
CC1Cc2ccccc2N1S(=O)(=O)c1cccc(C(=O)N2CCN(c3ncccn3)CC2)c1 (stereo not drawn),nt,1,77.4*,nt,1.1
CC1=NN(c2ccc(Cl)cc2)C(=O)/C1=C\c1cccn1-c1ccc(S(N)(=O)=O)cc1,29.7,0.8,50.4*,31.8,0.9
N/N=c1\sc2ccccc2n1-c1ccccc1,88.9,1,-2.9,109.8,1.1
CCOc1ccc(C2=NNC(c3cccs3)=Nc3ccc(OC)cc32)cc1OCC,76.3,0.9,67.0*,76.6,0.8
O=C(NCCc1c[nH]c2ccccc12)C(=O)NCC1OCCCN1S(=O)(=O)c1ccccc1 (stereo not drawn),76.8,1,8.5,88.2,0.9
CC(C)(C)c1ccc(C(=O)NNC(=O)C2CCCCC2)cc1,104.1,0.9,5.8,97.8,0.9
CC(C)(C)OC(=O)N/N=C\C=C\c1ccc2c(c1)OCO2,95.4,1,9.8,95.0,1
Cc1ccccc1NS(=O)(=O)c1cc(C(=O)Nc2cccc([N+](=O)[O-])c2)ccc1C,44.2,0.8,72.1*,46.9,0.9
COC1CCN(C(=O)c2ccc(OC3CCN(Cc4ccccn4)CC3)cc2)CC1,nt,0.9,-3.3,nt,1
CNC(=S)Nc1ccc(C23CC4CC(CC(C4)C2)C3)cc1,50.8,0.9,51.0*,41.3,0.9
O=C(/C=C/c1ccc(F)cc1)NNC(=O)CCN1CCN(Cc2ccccc2)CC1,nt,1,54.5*,nt,1
COc1cc2c(cc1OC)CN(C(=S)Nc1ccc(OC(F)F)cc1)CC2,nt,0.8,-1.3,nt,0.8
Cc1ccc([N+](=O)[O-])cc1NC(=O)c1ccc(-c2ccccc2)cc1,68.7,0.9,-3.1,72.1,0.9
COc1ccc(S(=O)(=O)N2CCOCC2)cc1NC(=O)CN1CCC(Cc2ccccc2)CC1,39.7,0.8,99.1*,31.0,1
COc1ccc(-c2noc(CSc3nc4sc(C)c(C)c4c(=O)n3-c3ccccc3)n2)cc1OC,59.1,0.8,3.7,64.6,0.8
COC(=O)c1cc(CNC(=O)c2cccc(Cl)c2Cl)ccc1OC,89.0,1,53.4*,94.8,0.9
O=c1c(Cl)c2oc3ccccc3nc-2c2ccccc12,nt,1,81.3*,nt,1
C=CCCCCCCCCC(=O)Nc1c[nH]c(=O)[nH]c1=O,77.5,0.9,93.4*,68.0,0.8
CCCCCCOC(=O)Cc1c(C)nc(-c2ccccc2)[nH]c1=O,90.1,1,-7.0,81.3,1
O=C(O)CN(c1ccc2c(c1)OCCO2)S(=O)(=O)c1ccccc1,96.0,0.9,-3.0,98.1,1
Cc1ccc(C(=O)Nc2nnc(-c3ccncc3)o2)cc1,nt,1,52.9*,nt,0.9
CCOC(=O)C1=C(c2ccccc2)Nc2nc(C)nn2C1c1cccc(OC)c1OC (stereo not drawn),92.8,0.9,9.0,96.7,1
Cc1cccc(C(=O)NC(C(=O)Nc2ccccc2N2CCOCC2)C(C)C)c1 (stereo not drawn),nt,1,3.9,nt,1
Cc1ccn(CC(=O)N/N=C/c2cc([N+](=O)[O-])ccc2O)n1,64.5,0.9,6.0,62.9,1.1
SMILES,PTEN del growth,PMI activator,Lmaj promast,bCat KO growth,PMI act hi M6P
Cn1ccnc1SCc1ccc([N+](=O)[O-])cc1,94.4,1,-0.1,101.8,1
Cc1cc(C(=O)NC(=S)Nc2cccc(NC(=O)C(C)C)c2)ccc1[N+](=O)[O-],66.0,0.9,81.9*,79.5,1.1
CCn1cc2c(c1-c1cccc(C)c1)c(=O)n(C)c(=O)n2C,88.3,1.5,-12.5,86.9,2.1*
CCOC(=O)C1CCN(C(c2cccnc2)c2c(NC(=O)c3ccco3)sc(C)c2C)CC1 (stereo not drawn),20.0,1,93.4*,12.6,1
CCN(CC)S(=O)(=O)c1ccc(OC)c(NC(=O)CSc2cc(C)ccc2C)c1,79.8,0.9,72.9*,85.0,0.9
CCCOc1ccc(N2C(=O)CC(N(Cc3ccc(OC)cc3)C(=S)Nc3ccccc3)C2=O)cc1 (stereo not drawn),55.3,0.9,68.5*,67.7,0.9
COc1ccc(CCN2CC(C#N)=C3c4cc(OC)c(OC)cc4CCN3C2)cc1OC,85.7,0.8,94.8*,88.2,0.8
O=c1c(Cl)c(Cl)cnn1-c1ccccc1,0.9*,1,90.5*,0.9*,1
CC(C)(C)n1nnnc1C(c1cccs1)N(Cc1ccccc1)Cc1cccnc1 (stereo not drawn),61.5,0.9,98.7*,63.4,0.9
Cc1ccc2nsnc2c1S(=O)(=O)NCCc1c(C)[nH]c2ccc(F)cc12,56.5,0.9,98.2*,68.3,1
N#CC1=C(N)N(c2ccccc2)C2=C(C(=O)CCC2)C1c1cccs1 (stereo not drawn),85.1,0.8,73.5*,91.8,0.8
O=C(c1cccs1)N1CCC(N2CCN(c3ccccc3)CC2)CC1,104.0,0.9,86.0*,90.3,1
CC(C)CCN1CCN(Cc2cnc(N3CCCC3)s2)CC1CCO (stereo not drawn),nt,0.9,-0.6,nt,1
Cc1c(C(=O)O)oc2ccc(S(=O)(=O)NC3CCCCCCC3)cc12,99.3,1.1,-9.2,93.8,1.1
O=[N+]([O-])c1c(C(Cl)Cl)nn(-c2ccccc2)c1N1CCCC1,13.4,0.9,8.5,11.9,0.9
O=C(CN1C(=O)/C(=C\c2ccc(F)cc2)Oc2ccccc21)NCc1ccco1,84.0,0.9,-7.0,71.6,0.9
CC(Sc1nnc(Nc2ccccc2)s1)C(=O)NC1CCCc2ccccc21 (stereo not drawn),76.2,0.8,14.6,81.3,0.8
CC(=O)/C(=N/Nc1ccccc1)Sc1nnc(C(O)c2ccccc2)n1-c1ccccc1 (stereo not drawn),105.6,1,3.8,89.1,1.1
CCOC(=O)c1cnc2c(OC)cccc2c1N1CCN(c2ccccc2OC)CC1,56.5,0.9,62.8*,68.7,0.9
COc1ccc(C2CC(=O)Nc3n[nH]c(-c4ccccc4)c32)cc1OC (stereo not drawn),nt,0.9,-6.0,nt,0.9
Clc1ccc(N/N=C/c2cccnc2)cc1,36.0,1.6,62.2*,36.8,2.4*
CC(C)(C)C1C/C(=C/c2ccccn2)C(=O)/C(=C/c2ccccn2)C1 (stereo not drawn),nt,1.1,100.6*,nt,1.1
CCOc1cccc2sc(N(CCCN(C)C)C(=O)c3ccc(S(=O)(=O)N(C)c4ccccc4)cc3)nc12,nt,1.1,88.3*,nt,1
COC(=O)CCCC(=O)N1CCCC(CNS(=O)(=O)c2ccc(OC)cc2)C1 (stereo not drawn),nt,0.9,-2.3,nt,0.9
O=C(NC(NC(=S)Nc1cccc(C(=O)O)c1)C(Cl)(Cl)Cl)OCc1ccccc1 (stereo not drawn),93.9,0.9,-4.9,90.1,1
Cc1cc(N2C(=O)C3CCC(c4ccccc4)CC3C2=O)no1 (stereo not drawn),nt,1,-2.0,nt,1.1

# Assay outcomes from PubChem.
